Results: ChEMBL document CHEMBL1126008, “Decorporation of aged americium deposits by oral administration of lipophilic polyamino carboxylic acids” (1992)

Tests used:
Canis familiaris = experiment: In vitro elimination of Pu (given as citrate) from in vivo tagged canine liver cytosol after administration of the compound; value expressed as following filtrate to residue activity; assay type: functional, Canis lupus familiaris
Method in brief: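 Liver homogenate in 0.25 M sucrose from a dog injected with Pu-citrate 7 days before sacrifice. Spun 20 min at 40000g to give cytosol, which was dialyzed against 50 mM TRIS-HCl. Cytosol mixed 1:1 with 4 mM compound (stock) in 0.1 M TRIS-HCl, pH 7.5, 270–300 mOsm. Incubated 2 h at 40 °C, then pressure-filtered through a 10000 Da cutoff. Read-out: Pu filtrate/residue ratio; control had no compound.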

Rattus norvegicus [1] = experiment: Reduction in both femora 241Am after daily feeding of 200 uM of the compound/kg of body weight to rats for 10 days; assay type: functional
Method in brief: (§1)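 Sprague-Dawley rats aged 60 days, nine per group. ²⁴¹Am in citrate buffer pH 3.5 given as a single jugular iv injection. From one week later, compound given at 50 μmol/rat (about 200 μmol/kg) in a daily 25 g chow ration for 10 days; untreated controls. Tissues counted for ²⁴¹Am at necropsy. Reduction = […]. p values given.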

Rattus norvegicus [2] = experiment: Reduction in carcass 241Am after daily feeding of 200 uM of the compound/kg of body weight to rats for 10 days; assay type: functional; method in brief: as §1
Rattus norvegicus [3] = experiment: Reduction in liver 241Am after daily feeding of 200 uM of the compound/kg of body weight to rats for 10 days; assay type: functional; method in brief: as §1
Rattus norvegicus [4] = experiment: Reduction in one kidney 241AM after daily feeding of 200 uM of the compound/kg of body weight to rats for 10 days; assay type: functional; method in brief: as §1
Rattus norvegicus [5] = experiment: Reduction in whole body 241Am after daily feeding of 200 uM of the compound/kg of body weight to rats for 10 days; assay type: functional; method in brief: as §1
Rattus norvegicus [6] = experiment: Weight gain after daily feeding of 200 uM of the compound/kg of body weight to rats for 10 days; assay type: functional
Method in brief: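 Sprague-Dawley rats aged 60 days, nine per group, given ²⁴¹Am iv (jugular, citrate pH 3.5) one week before feeding began. Compound given at 50 μmol/rat (about 200 μmol/kg) daily in 25 g chow for 10 days; untreated controls. Weight gain over the feeding period reported as mean ± deviation.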

Rattus norvegicus [7] = species on record: Rattus norvegicus; experiment: Percent retention in rat carcass was measured in situ using intestinal tied-loop technique; assay type: functional, organism-based
Rattus norvegicus [8] = species on record: Rattus norvegicus; experiment: Percent retention in rat gut section was measured in situ using intestinal tied-loop technique; assay type: functional, organism-based
Rattus norvegicus [9] = species on record: Rattus norvegicus; experiment: Percent retention in rat liver was measured in situ using intestinal tied-loop technique; assay type: functional, organism-based
Rattus norvegicus [10] = species on record: Rattus norvegicus; experiment: Percent retention in rat lumen was measured in situ using intestinal tied-loop technique; assay type: functional, organism-based
Rattus norvegicus [11] = species on record: Rattus norvegicus; experiment: Percent retention in rat visera was measured in situ using intestinal tied-loop technique; assay type: functional, organism-based

| SMILES | Activity (Canis familiaris) | Reduction (Rattus norvegicus [1]) | Reduction (Rattus norvegicus [2]) | Reduction (Rattus norvegicus [3]) | Reduction (Rattus norvegicus [4]) | Reduction (Rattus norvegicus [5]) | Weight (Rattus norvegicus [6]) | Retention (Rattus norvegicus [7]) | Retention (Rattus norvegicus [8]) | Retention (Rattus norvegicus [9]) | Retention (Rattus norvegicus [10]) | Retention (Rattus norvegicus [11]) |
| --- | --- | --- | --- | --- | --- | --- | --- | --- | --- | --- | --- | --- |
| CCCCCCCCN(CCN(CCN(CCN(CC(=O)O)CC(=O)O)CC(=O)O)CC(=O)O)CC(=O)O | 0.16 |  |  |  |  |  |  |  |  |  |  |  |
| CCCCCCCCCCCCCCCCCCCCCCN(CCN(CCN(CCN(CC(=O)O)CC(=O)O)CC(=O)O)CC(=O)O)CC(=O)O |  | 32% | 37% | 89% | 26% | 44% | 70.2 g |  |  |  |  |  |
| CCCCCCCCCCCCN(CCN(CCN(CCN(CC(=O)O)CC(=O)O)CC(=O)O)CC(=O)O)CC(=O)O | 0.26 | 17% | 20% | 71% | 23% | 29% | 55.7 g | 20% | 73% | 3% | 73% | 4% |
